Data on one compound can be found in ChEMBL document CHEMBL4011639, “Discovery of Novel Nucleotide Prodrugs with Improved Potency Against HCV Variants Carrying NS5B S282T Mutation” (J Med Chem, 2017).

This data set concerns the target Adenosine 5'-monophosphoramidase HINT1 (Homo sapiens, UniProt P49773). Briefly: Drug metabolism in human HuH7 cells assessed as HINT1-mediated ((2R,3R,4R,5R)-5-(4-butyramido-2-oxopyrimidin-1(2H)-yl)-4-fluoro-3-hydroxy-4-methyltetrahydrofuran-2-yl)methyl dihydrogen phosphate metabolite formation at 50 uM after 48 hrs by LC/MS/MS analysis. The format is ADME, cell-based. An outline of the steps:
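Huh-7 cells plated at 0.35 million/mL in DMEM with 10% FBS (about 1 million per well at dosing) and grown 18 h. At each time point cells were washed with cold saline and lysed in methanol with internal standard. Semiquantified by LC/MS/MS MRM as Δ mean peak-area ratio relative to t0.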

Chain of Adenosine 5'-monophosphoramidase HINT1 (P49773 whole entry): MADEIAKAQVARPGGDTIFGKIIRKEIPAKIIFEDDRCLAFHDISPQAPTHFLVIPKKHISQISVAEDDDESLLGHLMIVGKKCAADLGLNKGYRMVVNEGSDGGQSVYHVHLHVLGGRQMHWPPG

For the compound `CCCC(=O)Nc1ccn([C@@H]2O[C@H](CO[P@@](=O)(N[C@@H](C)C(=O)OC(C)C)Oc3ccccc3)[C@@H](O)[C@@]2(C)F)c(=O)n1`, the Drug metabolism entry is “Metabolite_Notdetected”.
